{
  "source": "ChEMBL document CHEMBL4130549",
  "about": "“Synthesis and bioactivities study of new antibacterial peptide mimics: The dialkyl cationic amphiphiles” (Eur J Med Chem, 2018)",
  "key": {"[1]": {"system": "Escherichia coli", "assay": "Ratio of MIC for Escherichia coli ATCC 25922 after 20 serial passages to MIC for Escherichia coli ATCC 25922", "type": "functional, organism-based", "outline": "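Sub-MIC serial passaging: after an initial broth microdilution MIC, cells grown at MIC/2 were transferred into a new MIC assay after each 24 h incubation, for 20 passages. MIC was plotted against days to follow resistance development. Passaging controls were norfloxacin for S. aureus and colistin for E. coli.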"}, "[2]": {"system": "Escherichia coli", "assay": "Bactericidal activity against Escherichia coli ATCC 25922 at 12 after 6 hrs by time kill assay", "type": "functional, organism-based"}},
  "note": "Active and inactive are the calls of the source. No cut-off for these calls is given here.",
  "data": [
    {"compound": "COLISTIN", "values": [
      {"measurement": "Ratio", "setting": "[1]", "value": 32}
    ]},
    {"compound": "CO[C@@]1(NC(=O)[C@H](C(=O)O)c2ccc(O)cc2)C(=O)N2C(C(=O)O)=C(CSc3nnnn3C)CO[C@@H]21", "values": [
      {"measurement": "Activity", "setting": "[2]", "value": "inactive"}
    ]}
  ]
}
